Here are results for eight compounds from publication PMC7688577 (FASEB journal : official publication of the Federation of …, 2020).

The test system of assay [1] is rhodopsin mutants (T4R, P23H, P53R, C110Y, D190N, P267L). Format: cell-based, mouse. The settings on record: U2OS cells; T4R, P23H, P53R, C110Y, D190N, P267L mutants. The method, boiled down: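 U2OS stable lines expressed WT or mutant mouse rhodopsin fused to Venus. Cells were transfected with pcDNA3.1 Zeo constructs, kept 48 h in DMEM/10% FBS, then selected with 400 μg/mL Zeocin. Stable cells were treated with test compound at 10 μM and immunostained for rhodopsin.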

In assay [2] the test system is WT rhodopsin fused with Renilla luciferase. Nature of the assay: Rluc reporter counter assay in Hek293. It counts as cell-based, mouse. The settings on record: DMSO = 0%, 1 mM Evans Blue = -100%; NA = no dose response effect. The method, boiled down: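 HEK293 cells stably expressing WT rhodopsin–Rluc, run as the HTS reporter assay: cells spun 300 × g 30 s, cultured overnight at 37 °C, 5% CO2; test compound in DMSO pin-transferred. ViviREN (50 μM solution in PBS) added, 1 h dim light, room temperature; luminescence read. Score = (RLU_compound − RLU_DMSO)/(RLU_DMSO − RLU_Evans Blue) ×100; 10 μM triplicates and dose-response.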

Assay [3] deals with P23H rhodopsin fused with Renilla luciferase (Mus musculus, UniProt P15409, P23H). As to the kind of experiment: Rluc reporter assay in Hek293. It counts as cell-based. The settings on record: for Rluc assay Hek293 (RHO^P23H-Rluc) Efficacy: DMSO = 0%, 1 mM Evans Blue = -100%; for EC50: read-out: Rluc assay Hek293 (RHO^P23H-Rluc) EC50, 24 h treatment, dose response. In general terms: A reporter such as luciferase makes a cellular process visible.

The subject of a further assay is RHO transcripts. As to the kind of experiment: qPCR of RHO transcripts in NIH3T3. Format: cell-based, mouse. The settings on record: 10 μM; for Rho mRNA level (qPCR): NIH3T3(RHO^P23H/GFP) cells, vs DMSO control; for Rho mRNA level (qPCR) / WT and P23H rhodopsin transcripts in comparison to DMSO control: 24 h. The method, boiled down: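 NIH3T3 cells stably expressing WT or P23H rhodopsin (GFP lines) were seeded in 24-well plates at 2.5×10⁵ cells/well and cultured overnight at 37 °C, 5% CO₂. They were then exposed to test compound in culture medium for 24 h. RNA was precipitated by centrifugation at 12,000×g for 10 min at 4 °C, washed with 75% ethanol, air-dried and dissolved in nuclease-free water before qPCR.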
(In general: Real-time PCR tracks product formation cycle by cycle.)

Assay [4] addresses T1, P23H rhodopsin (Mus musculus, UniProt P15409, P23H). As to the kind of experiment: Image-based. The settings on record: for Image-based assay NIH3T3 (RHO^P23H/GFP) Efficacy: DMSO = 0%, secondary antibody only = -100%; for EC50: read-out: Image-based assay NIH3T3 (RHO^P23H/GFP) EC50, 24 h treatment, 8-10 doses. It counts as cell-based.
Assay [5] concerns the target T1, P23H rhodopsin. Nature of the assay: Non-radioactive pulse-chase assay in NIH3T3. It counts as cell-based. The following applies: 10 μM; for Rate of Rho^P23H degradation (Pulse-chase): NIH3T3(RHO^P23H/GFP) cells, 24 h chase, vs DMSO control. The method, boiled down: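 Non-radioactive pulse-chase. Cells (3 × 10⁵/well, 24-well) were grown overnight, starved in Met-free DMEM for 1 h, then pulsed with 50 μM L-AHA for 4 h (50 μM Met as negative control). Chase was 24 h in DMEM with 2 mM Met ± 10 μM test compound. Lysates (200 μg) were clicked with 5 μM BTN-sDIBO for 1 h at 37 °C, immunoprecipitated with 1D4, eluted at pH 2.8, dot-blotted and probed with HRP-streptavidin. Values normalized to DMSO on the same membrane; N=3, unpaired two-tailed t-test.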

The target in assay [6] is T1, P23H rhodopsin. Nature of the assay: Rhodopsin dot blot of NIH3T3. It counts as cell-based. The following applies: NIH3T3(RHO^P23H/GFP) cells, 10 μM, 24 h, vs DMSO control. The method, boiled down:
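NIH3T3(RHO^P23H/GFP) cells were seeded at 2.5 × 10⁴/well in 96-well plates, attached 4 h, then given medium with 2× test compound to reach 10 μM final for 24 h. Cells were PBS-washed and lysed in RIPA with protease inhibitors plus 6 s sonication. Of each well's lysate, 90% was dotted on nitrocellulose, air-dried and probed with 0.1 μg/mL HRP-1D4. Densitometry was normalized to DMSO.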

[7] abbreviates: both NIH3T3(RHO^P23H/GFP) and NIH3T3(RHO^WT/GFP) cells.

As to `CC(=O)OC(CC(=O)[O-])C[N+](C)(C)C` (stereo not drawn) [CL-001], in assay [1], the “Immunofluorescence intensities of rhodopsin mutants” value (“Immunofluorescence intensities” for short) was “reduced”. Further, the “Rluc assay Hek293 (RHO^WT-Rluc) Efficacy” value in assay [2] is −44.3%. For the same compound, in assay [3], the “Rluc assay Hek293 (RHO^P23H-Rluc) Efficacy” value is given as −69.4% and the EC50 is 1.1 µM. Further, in the assay on RHO transcripts, the “Rho mRNA level (qPCR)” value is “Down”. The “WT and P23H rhodopsin transcripts in comparison to DMSO control” value (shortened to “WT and P23H rhodopsin transcripts”) in the assay with RHO transcripts (setting [7]) was “reduced non-selectively”. On P23H rhodopsin [4], the “Image-based assay NIH3T3 (RHO^P23H/GFP) Efficacy” value is recorded as −83.6% and the EC50 is 2.1 µM. For the same compound, the “BTN-AHA labeled P23H rhodopsin at 24 h of chase in comparison to DMSO control” value (shortened to “BTN-AHA labeled P23H rhodopsin at 24 h”) on P23H rhodopsin [5] was “significantly reduced”. Besides, the “Rho protein level (Dot blot)” value on P23H rhodopsin [6] is listed as “Down”.

Take `CC(=O)OC(CC(=O)O)C[N+](C)(C)C` (stereo not drawn) [CL-002]: the “Immunofluorescence intensities” value in assay [1] was “reduced”. In addition, in assay [2], the “Rluc assay Hek293 (RHO^WT-Rluc) Efficacy” value is −62.0%. In addition, in assay [3], the “Rluc assay Hek293 (RHO^P23H-Rluc) Efficacy” value is −86.1% and the EC50 turned out to be 2 µM. For the same compound, the “Rho mRNA level (qPCR)” value in the assay on RHO transcripts was “Down”. In addition, the “WT and P23H rhodopsin transcripts” value with RHO transcripts (setting [7]) is “reduced non-selectively”. For the same compound, on P23H rhodopsin [4], the “Image-based assay NIH3T3 (RHO^P23H/GFP) Efficacy” value is recorded as −61.0% and the EC50 is 1.6 µM. Further, on P23H rhodopsin [5], the “BTN-AHA labeled P23H rhodopsin at 24 h” value is given as “significantly reduced”. For the same compound, the “Rho protein level (Dot blot)” value on P23H rhodopsin [6] is listed as “Down”.

As for `O=C(O)C1=CC=CC(O)C1O` (stereo not drawn) [CL-003], the “Rluc assay Hek293 (RHO^WT-Rluc) Efficacy” value in assay [2] is recorded as −37.7%. In assay [3], the “Rluc assay Hek293 (RHO^P23H-Rluc) Efficacy” value was −65.3% and the EC50 came to 0.89 µM. Also, in the assay with RHO transcripts, the “Rho mRNA level (qPCR)” value was “Down”. Moreover, in the assay with RHO transcripts (setting [7]), the “WT and P23H rhodopsin transcripts” value is reported as “reduced non-selectively”. Moreover, on P23H rhodopsin [4], the “Image-based assay NIH3T3 (RHO^P23H/GFP) Efficacy” value was −46.1% and the EC50 was determined as 0.6 µM. In addition, the “Rate of Rho^P23H degradation (Pulse-chase)” value (from here on “Rate of Rho^P23H degradation”) on P23H rhodopsin [5] is “No Change”. The “Rho protein level (Dot blot)” value on P23H rhodopsin [6] was “Down”.

As for `CC(O)CN` (stereo not drawn) [CL-004], the “Rluc assay Hek293 (RHO^WT-Rluc) Efficacy” value in assay [2] is recorded as −45.5%. In assay [3], the “Rluc assay Hek293 (RHO^P23H-Rluc) Efficacy” value is recorded as −68.6% and the EC50 stood at 1.6 µM. Further, in the assay with RHO transcripts, the “Rho mRNA level (qPCR)” value is recorded as “Down”. In the assay with RHO transcripts (setting [7]), the “WT and P23H rhodopsin transcripts” value is given as “reduced non-selectively”. Also, at P23H rhodopsin [4], the “Image-based assay NIH3T3 (RHO^P23H/GFP) Efficacy” value is −70.7% and the EC50 stood at 0.47 µM. On P23H rhodopsin [5], the “Rate of Rho^P23H degradation” value is on record as “No Change”. In addition, the “Rho protein level (Dot blot)” value at P23H rhodopsin [6] was “Down”.

Turning to `NCC(=O)COP(=O)(O)O` [CL-005], in assay [1], the “Immunofluorescence intensities” value was “reduced”. Moreover, the “Rluc assay Hek293 (RHO^WT-Rluc) Efficacy” value in assay [2] is reported as −57.9%. In addition, in assay [3], the “Rluc assay Hek293 (RHO^P23H-Rluc) Efficacy” value is on record as −78.2% and the EC50 was 6.6 µM. The “Increase of rhodopsin transcripts compared to DMSO control” value with RHO transcripts (setting [7]) is “up to 2 fold”. On P23H rhodopsin [4], the “Image-based assay NIH3T3 (RHO^P23H/GFP) Efficacy” value is on record as −72.7% and the EC50 is 1.3 µM. The “BTN-AHA labeled P23H rhodopsin at 24 h” value at P23H rhodopsin [5] is listed as “significantly reduced”. Further, the “Rho protein level (Dot blot)” value on P23H rhodopsin [6] is “Down”.

Consider `O=[N+]([O-])c1ccc(Cl)c([N+](=O)[O-])c1` [CL-006], for which the “Rluc assay Hek293 (RHO^WT-Rluc) Efficacy” value in assay [2] was −42.9%. Also, in assay [3], the “Rluc assay Hek293 (RHO^P23H-Rluc) Efficacy” value is −66.2% and the EC50 turned out to be 1.7 µM. The “Rho mRNA level (qPCR)” value with RHO transcripts was “Down”. For the same compound, the “WT and P23H rhodopsin transcripts” value with RHO transcripts (setting [7]) is recorded as “reduced non-selectively”. Moreover, at P23H rhodopsin [4], the “Image-based assay NIH3T3 (RHO^P23H/GFP) Efficacy” value is −76.4% and the EC50 worked out at 2.2 µM. In addition, on P23H rhodopsin [5], the “Rate of Rho^P23H degradation” value is “No Change”. Moreover, the “Rho protein level (Dot blot)” value at P23H rhodopsin [6] is reported as “Down”.

As to `CCn1cnc2c(N)ncnc21` [CL-007], the “Immunofluorescence intensities” value in assay [1] was “reduced”. Further, the “Rluc assay Hek293 (RHO^WT-Rluc) Efficacy” value in assay [2] is given as −51.7%. Besides, in assay [3], the “Rluc assay Hek293 (RHO^P23H-Rluc) Efficacy” value is listed as −72.5% and the EC50 was determined as 13 µM. Besides, in the assay with RHO transcripts, the “Rho mRNA level (qPCR)” value was “Down”. Moreover, the “WT and P23H rhodopsin transcripts” value in the assay with RHO transcripts (setting [7]) is “reduced non-selectively”. Moreover, on P23H rhodopsin [4], the “Image-based assay NIH3T3 (RHO^P23H/GFP) Efficacy” value is on record as −72.7% and the EC50 came to 2.9 µM. The “BTN-AHA labeled P23H rhodopsin at 24 h” value on P23H rhodopsin [5] is “significantly reduced”. Further, at P23H rhodopsin [6], the “Rho protein level (Dot blot)” value was “Down”.

On to `CCC(C)(O)C(O)C(=O)O` (stereo not drawn) [CL-008], for which the “Rluc assay Hek293 (RHO^WT-Rluc) Efficacy” value in assay [2] is −52.7%. In assay [3], the “Rluc assay Hek293 (RHO^P23H-Rluc) Efficacy” value is listed as −89.5% and the EC50 amounted to 0.93 µM. Further, the “Rho mRNA level (qPCR)” value in the assay with RHO transcripts was “Down”. Further, the “WT and P23H rhodopsin transcripts” value in the assay on RHO transcripts (setting [7]) is reported as “reduced non-selectively”. In addition, on P23H rhodopsin [4], the “Image-based assay NIH3T3 (RHO^P23H/GFP) Efficacy” value was −70.1% and the EC50 amounted to 1.6 µM. For the same compound, the “Rate of Rho^P23H degradation” value on P23H rhodopsin [5] was “No Change”. The “Rho protein level (Dot blot)” value at P23H rhodopsin [6] is “Down”.
